CSN deneddyl inh = inhibitors of CSN-mediated cullin deneddylation, primary screen, biochemical, fluorescence polarization, uHTS. Purified CSN, SCF-Nedd8-OG deneddylation. 360,000 tested, 0.38% active. inhibition, % at 12.5 µM;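 active means pattern-corrected inhibition above about 35%, with an unprinted fluorescence ratio check between 0.5 and 1.5, limit read from the data, passing the limit was not always enough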;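 further: 0% = enzyme with substrate and 100% = substrate without enzyme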
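Schedule: reaction 90 min, room temperature / Assay system: HEK293T-derived human Csn5 enzyme / Input: Csn5 at 0.24 nM final / Measure: inhibition of Csn5 cleavage, % / Control set: substrate-only high control, full reaction low control / Technique: fluorescence polarization of the substrate / Buffer or medium: Tris/NaCl/DTT buffer, pH 7.5 / Reagent: SCFSkp2-Nedd8OG substrate at 10 nM final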
ARFGAP1 inhibitor = inhibitors of rat ARFGAP1 GAP activity, primary screen, biochemical, fluorescence polarization, GDP tracer. inhibition, % at 16.5 µM. Arfgap1-stimulated ARF1 GTP hydrolysis, GDP FP detection. 360,000 tested, 0.26% active. ADP-ribosylation factor GTPase-activating protein 1 (Rattus norvegicus), Q62848;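 active means inhibition above a per-plate limit, mean inhibition of low control wells plus 3 SD, cut at about 25% in these data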;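 further: 0% = DMSO wells with enzyme and 100% = wells lacking Arfgap1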
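Material: truncated rat Arfgap1 GAP domain; Incubation: compound-enzyme preincubation 20 min, reaction 120 min, detection 60 min, 25 °C; Read-out: percent inhibition of Arfgap1-stimulated GTP hydrolysis; Technique: FP, GDP Alexa 633 tracer displaced from anti-GDP antibody, 620/688 nm; Controls: No-Arfgap1 wells (100%) versus DMSO full-reaction wells (0%); Replication: single well per compound.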
HNF4A DNA FP = change in binding of human HNF4A to DNA, primary screen, biochemical, fluorescence polarization, FITC-DNA; activity change, % at 10 µM; Hepatocyte nuclear factor 4-alpha (Homo sapiens), P41235; 1 h; 360,000 tested, 0.3% active; in the data active means activity change above about 30%, passing the limit was not always enough
ASAP1 GAP inh = inhibitors of human ASAP1 ArfGAP activity, primary screen, biochemical, fluorescence polarization | AID 624377, 2012 | Arf-GAP with SH3 domain, ANK repeat and PH domain-containing protein 1 (Homo sapiens), … | 360,000 tested, 0.19% active | inhibition, % at 16.5 µM | ASAP1-stimulated ARF1 GTP hydrolysis, GDP FP detection; in the data active means inhibition above about 25%;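 further: 0% = vehicle with enzyme and substrate and 100% = no enzyme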
CSN deneddyl val = Csn5 deneddylation inhibitors, confirmation, biochemical, fluorescence polarization, single concentration, SCF-Nedd8OG substrate; Csn5 deneddylation of SCF-Nedd8OG, 90 min; 540 tested, 62% active; inhibition, % at 16.6 µM; shares compounds with CSN deneddyl inh; AID 720654, 2013; in the data active means inhibition above about 50%;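 further: 0% = DMSO with enzyme and 100% = no enzyme wells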
MMP-2 counter = MMP-2 protease inhibition counter-screen, confirmation, counter-screen for CSN deneddylation inhibitor project, biochemical, fluorescence, single concentration; shares compounds with CSN deneddyl inh; recombinant MMP-2, FRET substrate fluorescence, 60 min; inhibition, % at 16.6 µM; 540 tested, 33% active; AID 720655, 2013;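 active means corrected plate-normalized z-score of 5 or more, or -5 or less, or inhibition of 15% or more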;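 further: plate controls were DMSO wells with enzyme for no effect and buffer wells lacking MMP-2 for full effect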
Thrombin cntr = blocks bovine thrombin in a CSN deneddylation counter-screen | shares compounds with CSN deneddyl inh | bovine thrombin cleavage of Ub4-pepOG, fluorescence polarization | inhibition, % at 16.6 µM | 540 tested, 49% active | AID 720656;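 active means inhibition at or above a set limit, with a fluorescence interference ratio between 0.5 and a set maximum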
Target sequence (P00735 whole entry, looked up): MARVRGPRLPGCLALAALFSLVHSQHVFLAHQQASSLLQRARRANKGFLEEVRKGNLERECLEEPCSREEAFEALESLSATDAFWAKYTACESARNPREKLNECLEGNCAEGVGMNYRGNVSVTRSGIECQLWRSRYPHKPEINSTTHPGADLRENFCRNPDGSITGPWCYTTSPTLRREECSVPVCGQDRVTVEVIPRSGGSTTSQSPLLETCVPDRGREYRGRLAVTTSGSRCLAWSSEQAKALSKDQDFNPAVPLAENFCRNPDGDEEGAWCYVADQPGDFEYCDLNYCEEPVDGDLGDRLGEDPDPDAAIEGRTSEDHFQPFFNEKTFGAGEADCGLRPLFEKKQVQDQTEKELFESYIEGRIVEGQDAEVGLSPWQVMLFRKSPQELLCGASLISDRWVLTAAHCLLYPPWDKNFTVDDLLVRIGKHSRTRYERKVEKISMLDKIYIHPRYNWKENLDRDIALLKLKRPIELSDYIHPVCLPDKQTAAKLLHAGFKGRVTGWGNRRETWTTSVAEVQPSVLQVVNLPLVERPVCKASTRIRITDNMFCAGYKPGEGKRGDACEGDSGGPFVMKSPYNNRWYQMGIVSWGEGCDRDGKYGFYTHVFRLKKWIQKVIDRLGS
* = called active by the depositor; ! = not active in a repeat. Sampled rows, rich in hits. Any-hit rate of the full collection: about 0.95%.

What do the screens show for `O=C(O)CCCCCN1C(=O)/C(=C\c2ccc(-c3ccc(Cl)cc3)o2)SC1=S`?
CSN deneddyl inh: 61*; ARFGAP1 inhibitor: -13; HNF4A DNA FP: 101; ASAP1 GAP inh: 6; CSN deneddyl val: 74*; MMP-2 counter: 16*; Thrombin cntr: 25*

Results for COc1ccccc1CNC(=O)COC(=O)c1cc(-c2ccco2)nc2ccccc12 ?
CSN deneddyl inh: 49*; ARFGAP1 inhibitor: 4; HNF4A DNA FP: -49; ASAP1 GAP inh: -4; MMP-2 counter: 12; Thrombin cntr: 6

What do the screens show for `CCNc1ccc(Br)cc(C(=O)/C=C/c2ccc(Cl)cc2)c1=O`?
CSN deneddyl inh: 32; HNF4A DNA FP: -1

What do the screens show for `CCN(CC)c1ccc(/C=C2\CCC(/C=N/NC(=O)c3ccc(=O)n(C)c3)=C2N2CCOCC2)cc1`?
CSN deneddyl inh: 69*; ARFGAP1 inhibitor: 2; HNF4A DNA FP: 119; ASAP1 GAP inh: 6; CSN deneddyl val: 50; MMP-2 counter: -32*; Thrombin cntr: 37*

What do the screens show for `CCc1nc2ccc(C(=O)N3CCN(S(=O)(=O)CC)CC3)cn2c1N(CC)CCN(C)C`?
CSN deneddyl inh: -5; ARFGAP1 inhibitor: 4; HNF4A DNA FP: -2; ASAP1 GAP inh: -17

What do the screens show for `O=C1/C(=C/C=C/c2ccco2)SC(=S)N1c1ccc(O)cc1`?
CSN deneddyl inh: 57*; ARFGAP1 inhibitor: -13; HNF4A DNA FP: -3; ASAP1 GAP inh: 6; CSN deneddyl val: 64*; MMP-2 counter: 31*; Thrombin cntr: 42*

Results for COc1cc(N=Nc2cccc(S(N)(=O)=O)c2)c2ccccc2c1N ?
CSN deneddyl inh: 46*; ARFGAP1 inhibitor: 5; HNF4A DNA FP: 25; ASAP1 GAP inh: 14; CSN deneddyl val: 82*; MMP-2 counter: 15; Thrombin cntr: 26*

Results for COc1cc(/C=C2/SC(=O)NC2=O)ccc1Oc1ccc([N+](=O)[O-])cc1[N+](=O)[O-] ?
CSN deneddyl inh: 13; ARFGAP1 inhibitor: 8; HNF4A DNA FP: 0; ASAP1 GAP inh: -6

What do the screens show for `O=C(O)c1cc(-c2ccco2)nc2ccc(Br)cc12`?
CSN deneddyl inh: 42*!; ARFGAP1 inhibitor: -5; HNF4A DNA FP: -39; ASAP1 GAP inh: -10; CSN deneddyl val: 81*; MMP-2 counter: 7; Thrombin cntr: -6

What do the screens show for `COc1ccc(CCn2c(N)c(C(=O)NCc3ccco3)c3nc4ccccc4nc32)cc1OC`?
CSN deneddyl inh: 38*; ARFGAP1 inhibitor: 18; HNF4A DNA FP: 9; ASAP1 GAP inh: 11; CSN deneddyl val: 96*; MMP-2 counter: 5; Thrombin cntr: -15

Results for O=C1NC(c2cccc(C(F)(F)F)c2)c2c(-c3ccccc3)n[nH]c21 (stereo not drawn) ?
ARFGAP1 inhibitor: -8; ASAP1 GAP inh: -7

What do the screens show for `COc1ccc(OC)c(-n2nnnc2SCC(=O)Nc2ccc(C(=O)N3CCCCC3)cc2)c1`?
CSN deneddyl inh: 3; ARFGAP1 inhibitor: 7; HNF4A DNA FP: -1; ASAP1 GAP inh: 3

Results for O=[N+]([O-])c1ccc(N2N=C(c3ccco3)CC2c2ccccc2)cc1 (stereo not drawn) ?
CSN deneddyl inh: 42*; ARFGAP1 inhibitor: 0; HNF4A DNA FP: 50*; ASAP1 GAP inh: 6; CSN deneddyl val: 83*; MMP-2 counter: -3; Thrombin cntr: 36*

What do the screens show for `O=C1NC(=Nc2ccc3ccccc3c2)S/C1=C/c1ccco1`?
CSN deneddyl inh: 67*; ARFGAP1 inhibitor: 7; HNF4A DNA FP: 11; ASAP1 GAP inh: 11; CSN deneddyl val: 85*; MMP-2 counter: 4; Thrombin cntr: 18*
